Screening results (PubChem)
Shown are actives, neighbours in structure and some others; about 1.8% of the full set was active somewhere.
CAL PDZ FP-1 – untagged CAL PDZ binding inhibitors, primary screen, biochemical, fluorescence polarization, HTS; AID 602252, 2012; 300,000 compounds, 0.92% hits; inhibition, % at 24.9 µM; Golgi-associated PDZ and coiled-coil motif-containing protein (Homo sapiens), Q9HD26; purified CAL PDZ, TMR-peptide fluorescence polarization, 1 h;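 active = mean inhibition of at least 30% with at least half of replicates also reaching 30%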;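 note: 0% = DMSO neutral control and 100% = excess unlabeled competitor peptide PRC23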
Tn6 DDE FP – inhibitors of Tn6 peptide binding to fibrin DD(E), primary screen, biochemical, fluorescence polarization, human fibrin, Tn6 probe; Fibrinogen beta chain (Homo sapiens), P02675; 370,000 compounds, 0.21% hits; Fibrin DD(E) TRITC-Tn6 fluorescence polarization displacement; inhibition, % at 8.3 µM;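 active = inhibition above a per-campaign cutoff: mean of compounds within control limits plus 3 SD, cut at about 15% in these data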;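 note: 0% = median of all compound wells on the plate and 100% = blocking peptide control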
ARNT TACC3 PPI – disruptors of ARNT/TACC3 protein interaction, primary screen, biochemical, AlphaScreen, single concentration; Transforming acidic coiled-coil-containing protein 3 (Homo sapiens), Q9Y6A5; AlphaScreen His-ARNT PAS-B/GST-TACC3 binding, luminescence; TACC3 fragment carries E629A point mutation; inhibition, % at 9.99 µM; 390,000 compounds, 0.66% hits; AID 623870, 2012;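 active = mean inhibition of replicates at least 50% and at least half of replicates each reaching 50%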;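 note: 0% = complete ARNT plus TACC3 wells and 100% = ARNT alone without TACC3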
Tn7 DDE FP – inhibitors of Tn7 peptide binding to fibrin DD(E), primary screen, biochemical, fluorescence polarization, human fibrin, Tn7 probe; FP displacement of FITC-Tn7 peptide from fibrin DD(E); 0% = median of compound wells per plate; inhibition, % at 8.3 µM; 370,000 compounds, 0.13% hits; AID 720508, 2013;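 active = inhibition above the mean of compounds falling within the control limits plus 3 SD of them, cut at about 14% in these data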;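 note: 0% = plate median of compound wells and 100% = 10 µM Aha-Tn7 peptide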
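Also added: labelled Tn7 tracer, 0.1 µM; Assay system: human fibrin DD(E) protein; Amount: 2 µM fibrin DD(E); Schedule: 10 min compound pre-incubation, 3 h probe incubation at room temperature; Repeats: one replicate per compound; Read-out basis: percent inhibition; Measured by: fluorescence polarization of the labelled Tn7 tracer.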
GRK2 inh – compounds blocking aptamer binding on GRK2 – biochemical, human GRK2, bead flow cytometry, HTS, primary screen; 330,000 compounds, 0.59% hits; inhibition of aptamer binding, % at 10 µM; FAM-aptamer displacement from GRK2; Beta-adrenergic receptor kinase 1 (Homo sapiens), P25098;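 active = inhibition of aptamer binding above 40%, roughly 3 SD of noise, on plates passing a quality check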;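 note: median bead fluorescence of bound FAM aptamer so fluorescent compounds give negative values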
Target sequence (P25098 whole entry, looked up): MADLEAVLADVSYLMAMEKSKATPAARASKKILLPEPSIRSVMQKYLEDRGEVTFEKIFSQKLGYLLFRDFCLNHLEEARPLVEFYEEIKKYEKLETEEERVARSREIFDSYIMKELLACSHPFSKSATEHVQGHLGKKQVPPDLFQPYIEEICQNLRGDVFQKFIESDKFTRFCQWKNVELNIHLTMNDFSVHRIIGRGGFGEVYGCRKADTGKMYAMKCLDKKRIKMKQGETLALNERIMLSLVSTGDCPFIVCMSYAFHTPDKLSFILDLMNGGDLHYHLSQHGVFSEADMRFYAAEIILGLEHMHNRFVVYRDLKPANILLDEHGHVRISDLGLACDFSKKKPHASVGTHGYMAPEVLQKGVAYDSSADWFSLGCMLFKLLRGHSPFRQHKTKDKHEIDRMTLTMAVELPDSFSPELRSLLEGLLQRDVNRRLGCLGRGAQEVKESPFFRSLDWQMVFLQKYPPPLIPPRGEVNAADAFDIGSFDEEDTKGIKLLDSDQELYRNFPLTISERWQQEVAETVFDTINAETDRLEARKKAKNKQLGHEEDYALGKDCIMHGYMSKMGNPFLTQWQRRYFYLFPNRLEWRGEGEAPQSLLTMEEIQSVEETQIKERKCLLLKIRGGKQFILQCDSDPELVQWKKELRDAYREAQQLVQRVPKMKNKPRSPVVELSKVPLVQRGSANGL
CAL PDZ FP-2 – CAL PDZ peptide-binding inhibitors, primary screen, biochemical, fluorescence polarization, Cer-tagged CAL PDZ, HTS; inhibition, % at 20 µM; 330,000 compounds, 0.02% hits; Golgi-associated PDZ and coiled-coil motif-containing protein (Homo sapiens), Q9HD26; purified CAL PDZ, TMR-peptide fluorescence polarization, 1 h;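 active = highest replicate inhibition of at least 40%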;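 note: plate controls were DMSO neutral control wells for no effect and unlabeled competitor peptide control wells for full effect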
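material = purified tagged CAL PDZ domain construct (CerCALP) | compound dosing = 20 µM, one dose | times = 1 h at RT | measured by = fluorescence polarization from S- and P-plane intensities, G-factor corrected | read-out = inhibition from polarization loss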
* marks the source's active call; other numbers are inactive results; · = not tested or not shown; + = active, no number.

SMILES	CAL PDZ FP-1	Tn6 DDE FP	ARNT TACC3 PPI	Tn7 DDE FP	GRK2 inh	CAL PDZ FP-2
COc1cccc(-c2nnc(NC(=O)c3cccc(F)c3)o2)c1	·	-4.9	15.6	4.5	0.0	-0.5
COc1cc(OC)cc(C(=O)Nc2nnc(-c3cccnc3)o2)c1	-3.3	6.8	61.6*	-0.4	3.0	-3.0
Cc1noc(C)c1NC(=O)N(C)C[C@@H]1Oc2ccc(NC(=O)C3CC3)cc2CC(=O)N([C@@H](C)CO)C[C@H]1C	·	·	-4.1	·	·	·
CCN1CCCc2cc(CN(CCN3CCOCC3)C(=S)Nc3cccc(C)c3)ccc21	52.5*	4.3	32.8	2.1	1.0	-1.4
O=C(C[C@@H]1C[C@H]2c3cc(NS(=O)(=O)c4ccc(F)cc4)ccc3O[C@H]2[C@H](CO)O1)N1CCOCC1	·	·	-1.7	·	·	·
COc1ccc(O)c(/C=N/NC(=S)Nc2cccnc2)c1	-4.8	0.2	67.3*	-3.3	6.0	-0.2
C[C@@H](NC(=O)C[C@H]1CC[C@H]2[C@@H](COC[C@@H](O)CN2C(=O)Nc2cccc(F)c2)O1)c1ccccc1	·	·	-8.5	·	·	·
C[C@@H]1CN([C@@H](C)CO)C(=O)c2cccc(NS(C)(=O)=O)c2O[C@H]1CN(C)Cc1ccccc1	·	·	13.0	·	·	·
O=C(O)c1cc(O)c2c(c1)C(=O)c1cccc(O)c1C2=O	2.4	30.2*	-1.8	3.1	4.0	0.8
NCCC(=O)NCCc1cnc[nH]1	-1.1	-10.4	·	-2.5	0.0	0.6
COc1cccc(C#Cc2ccc3c(c2)O[C@H](CN(C)C(=O)c2ccccn2)[C@H](C)CN([C@H](C)CO)S3(=O)=O)c1	·	·	0.3	·	·	·
C=CC(=O)NCc1ccc(-c2csnn2)cc1	56.7*	2.9	-10.3	7.0	1.0	1.0
COCCCNC(=O)C1CCC(=O)N(c2ccc3c(c2)OCO3)C1c1ccc(OC)cc1 (stereo not given)	+	7.1	-4.3	8.4	2.0	0.9
COc1ccc(CC(=O)Nc2nccs2)cc1OC	2.6	-0.9	2.3	-0.7	1.0	-0.5
C[C@@H]1CN([C@@H](C)CO)C(=O)c2cc(C#CC3(O)CCCC3)cnc2O[C@@H]1CN(C)C(=O)Nc1ccc2c(c1)OCO2	·	·	1.4	·	·	·
OC(c1ccccc1)C1(c2ccccc2)CCN(Cc2ccccc2)CC1 (stereo not given)	·	-5.7	·	-5.2	·	·
COc1ccc(S(=O)(=O)NCCS(=O)(=O)N2CCN(c3ccccc3)CC2)cc1	0.3	5.9	-5.6	1.3	0.0	-1.4
NC(=O)CC1C(=O)N(c2ccc(Cl)cc2)C(=S)N1NC(=O)c1cccc(F)c1 (stereo not given)	62.3*	3.9	-8.4	3.5	0.0	·
O=C(CNCCc1ccccc1)N1CCc2ccccc2C1	44.9*	0.5	0.9	4.7	0.0	-1.2
O=S(=O)(c1ccccc1F)N1CCCCN2[C@@H](CO)[C@@H](c3ccc(-c4cncnc4)cc3)[C@@H]2C1	·	·	1.4	·	·	·
O=[N+]([O-])c1cccc(CP(=O)(c2ccccc2)c2ccccc2)c1	60.2*	-4.5	·	2.7	1.0	0.1
N#C[C@@H]1[C@@H](c2ccc(-c3ccc(F)cc3)cc2)[C@@H](CO)N1c1nc(-c2ccccc2)cs1	·	·	-6.7	·	·	·
CCc1ccc(S(=O)(=O)/N=C2\C=C(Nc3ccc(C(=O)O)cc3)C(=O)c3ccccc32)cc1	1.8	-5.0	73.7*	3.2	3.0	0.5
CCOc1cc2c(C#N)c(N3CCCCC3)nc(N)c2c(N)n1	·	-0.5	-16.1	1.9	0.0	0.8
CO[C@H]1CN(C)C(=O)c2ccc(NC(=O)C3CCCCC3)cc2OC[C@H](C)N(Cc2nccs2)C[C@@H]1C	·	·	-1.8	·	·	·
SMILES	CAL PDZ FP-1	Tn6 DDE FP	ARNT TACC3 PPI	Tn7 DDE FP	GRK2 inh	CAL PDZ FP-2
NS(=O)(=O)c1ccc(NCc2c(F)cccc2Cl)cc1	-4.0	-1.6	-5.7	-4.8	·	-1.3
Cc1ccc(C(=O)CSc2nnc(-c3ccccc3N)n2C)cc1	36.8*	-6.5	1.1	-5.3	0.0	·
Cc1c(CC(=O)O)c(=O)oc2cc3occ(-c4ccccc4)c3cc12	-8.5	10.2	-9.6	-7.5	7.0	-2.0
Nc1nc(SCc2ccccc2)c2ncn(C3OC(CO)C(O)C3O)c2n1 (stereo not given)	-0.4	1.3	1.3	-2.1	·	-0.4
O=C(CCCN1C(=O)/C(=C/c2ccccc2)SC1=S)Nc1ccccc1O	-2.6	-5.9	19.7	6.0	1.0	-0.8
COc1cc(NC(C)CCCNC(C)C)c2ncccc2c1OC (stereo not given)	-0.1	-5.8	59.4*	-4.8	·	1.1
Cc1c(NC(=S)N/N=C/c2ccc([N+](=O)[O-])cc2O)c(=O)n(-c2ccccc2)n1C	-0.3	5.6	61.3*	6.7	2.0	-2.7
C[C@@H]1CCCCO[C@H](CN(C)S(=O)(=O)c2cn(C)cn2)[C@H](C)CN([C@@H](C)CO)C(=O)c2cc(NC(=O)Cc3ccccc3)ccc2O1	·	·	10.9	·	·	·
Cc1cc2cc(CNC(=O)CCC(=O)O)ccc2n1C	1.1	9.1	2.8	-5.3	0.0	-2.2
O=C(CN1C(=O)C2C3C=CC(C3)C2C1=O)OCC(=O)c1ccc(Cl)cc1 (stereo not given)	74.2*	3.6	-2.6	3.6	·	0.1
O=C(CSc1nc(O)c(-c2ccccc2)c(=O)[nH]1)N1CCOCC1	1.0	7.0	-1.1	4.5	0.0	0.8
COc1cccc(NC(=O)CCNS(=O)(=O)c2ccc3c(c2)CC(C)N3C(=O)C2CC2)c1 (stereo not given)	·	4.2	8.4	0.5	0.0	-1.2
Cc1ccc(S(=O)(=O)N(C)C)cc1NC(=O)CSc1ncn[nH]1	34.4*	-6.0	1.3	1.4	5.0	-1.0
O=C1CN(C(=O)COc2ccccc2Cl)c2ccccc2N1	44.7*	-8.3	-5.1	-0.2	0.0	-0.5
COc1cc(C2NC(=O)NC(C)=C2C(=O)OC2CCCCC2)cc(Br)c1O (stereo not given)	-3.8	-5.4	1.2	-8.4	5.0	87.8*
Cc1[nH]c(=O)[nH]c(=O)c1/C=C/C(=O)O	69.8*	-2.4	-3.6	8.7	2.0	-1.1
